In the library only some 1.9% were active in any assay of this set; here they are far more common.
beta cell repl: MIN6 beta-cell proliferation induction. proliferation, % at 10 µM. AID 2380. MIN6 cells proliferation, ATPlite luminescence, 48 h; cells starved in 0.2% serum; 100% = growth in 10% serum. actives 0.29% (n = 330,000);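 active = compounds whose signal lies at least 3.5 SD above the mean of all wells on their plate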;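 also: 0% = DMSO-treated cells in low-serum medium and 100% = 10% serum control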
PG9 Ab binder: binds the HIV-1 gp120 antibody PG9 | actives 0.43% (n = 360,000) | AID 624416 | inhibition, % at 6.7 µM | TR-FRET gp120-PG9 antibody binding; in the data active = inhibition above about 8.5%
Rce1 inh: yeast Ras-converting enzyme inhibition. Q03530. yeast membranes, quenched prenylated peptide cleavage fluorescence. calls only. actives 0.27% (n = 290,000);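 active = fall in fluorescence gain of 50% or more versus controls, with final raw signal at or below 3038400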;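 also: plate controls were neutral control wells for no effect and wells lacking membranes for full effect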
Target sequence (Q03530 whole entry, looked up): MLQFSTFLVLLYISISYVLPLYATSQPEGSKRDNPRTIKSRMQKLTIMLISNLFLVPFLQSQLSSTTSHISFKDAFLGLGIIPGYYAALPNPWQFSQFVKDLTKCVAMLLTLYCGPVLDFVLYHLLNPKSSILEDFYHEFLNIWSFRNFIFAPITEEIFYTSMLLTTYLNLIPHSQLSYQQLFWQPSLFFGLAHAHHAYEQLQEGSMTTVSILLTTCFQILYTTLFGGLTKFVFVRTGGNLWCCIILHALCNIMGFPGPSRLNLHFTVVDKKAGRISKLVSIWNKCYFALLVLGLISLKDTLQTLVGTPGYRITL
Yeast superoxide: lowers age-related superoxide in aged yeast cells; superoxide response (% of plate mean), % at 10 µM; actives 0.18% (n = 330,000); S. cerevisiae aged cells, superoxide DHE fluorescence; active compounds read low;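 active = superoxide response under a set limit, about three screen SD below normal, cut at about 65% in these data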;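 also: yeast aged for seven days with compound at 30 °C before DHE staining; 100% = average MFI of all compound-treated wells on the plate with controls excluded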
UCH37 inh: inhibitors of human deubiquitinating enzyme UCH37; inhibition, % (no concentration beside the values); actives 0.33% (n = 330,000); purified proteasome/UCH37, Ub-AMC cleavage fluorescence; Q9Y5K5;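 active = mean inhibition over replicate wells above about 20%, limit read from the data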;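 also: 0% = compound-free wells with enzyme and 100% = wells lacking proteasome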
Target sequence (Q9Y5K5 whole entry, looked up): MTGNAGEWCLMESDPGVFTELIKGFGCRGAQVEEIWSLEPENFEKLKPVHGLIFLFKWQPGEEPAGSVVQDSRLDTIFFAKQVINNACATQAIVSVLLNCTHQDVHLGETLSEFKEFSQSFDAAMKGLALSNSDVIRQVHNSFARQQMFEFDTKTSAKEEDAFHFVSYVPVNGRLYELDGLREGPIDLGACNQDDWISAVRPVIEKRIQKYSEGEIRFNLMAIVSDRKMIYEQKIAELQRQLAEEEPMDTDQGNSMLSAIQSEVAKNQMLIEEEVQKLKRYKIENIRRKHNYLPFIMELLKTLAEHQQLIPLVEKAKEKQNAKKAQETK
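Assay system: Proteasome-bound UCH37. Buffer or medium: pH 7.4 Tris-HCl (50 mM) with ovalbumin, ATP-MgCl2, DTT. Incubation: 30 min preincubation with enzyme, 25 min cleavage at room temperature. Measured by: fluorescence, ex 355 nm, em 460 nm. Read-out basis: percent inhibition. Control set: wells without proteasome as full block, compound-free enzyme plus substrate as uninhibited.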
NR1D1 modulator: Rev-erb alpha (human) modulation. Rev-erbα–FITC-DNA binding, fluorescence polarization, 90 min. activity, % at 10 µM. actives 0.79% (n = 370,000);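 active = activity above about 14%, limit read from the data; passing the limit was not always enough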;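 also: 0% = DMSO wells with 35 nM protein and 100% = DMSO wells with 750 nM protein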
UCH37 confirm: UCH37 Ub-AMC cleavage inhibition, confirmed; actives 27% (n = 480); shares compounds with UCH37 inh; AID 624100; inhibition, % at 20 µM; Proteasome-bound UCH37, Ub-AMC cleavage fluorescence;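 active = average inhibition over replicates above about 50%, so the earlier screening hit is confirmed, limit read from the data; inactive = the rest, counted as false positives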;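 also: based on cleavage rate fitted by regression over a 30 min kinetic read; 0% = proteasome plus Ub-AMC and 100% = Ub-AMC without proteasome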
PG9 binder conf: PG9 antibody binding, confirmed | TR-FRET PG9 antibody binding, biochemical | AID 651571 | inhibition, % at 6.7 µM | shares compounds with PG9 Ab binder | actives 90% (n = 1,500); in the data active = inhibition above about 9%
PGV04 counter: binds control antibody PGV04 in PG9 binder counter-screen; shares compounds with PG9 Ab binder; TR-FRET PGV04 antibody-gp120 binding, biochemical; inhibition, % at 6.7 µM; actives 95% (n = 1,500); AID 651604; in the data active = inhibition above about 9.5%
Rev-erbA confirm: Rev-erb alpha (human) modulation, hit confirmation | shares compounds with NR1D1 modulator | Rev-erb alpha FITC-DNA binding, fluorescence polarization, 90 min | activation, % at 25 µM | actives 61% (n = 3,000) | AID 1259319;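 active = activation at or above a set limit, or at least 3 SD above the negative control mean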;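 also: 0% = 35 nM protein with DMSO and 100% = 750 nM protein high control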
RORg DNA counter: counter-screen for Rev-erb alpha modulators: RORgamma DNA binding. purified RORgamma protein-FITC-DNA binding, fluorescence polarization. shares compounds with NR1D1 modulator. IC50, µM. actives 8% (n = 910). AID 1259320;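 active = Compounds whose fitted half-maximal concentration for disrupting protein-DNA binding is below 10 micromolar; the record names Rev-erb in its text, so the target is in doubt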
Starred values were filed as active, the others as inactive; i = inactive; . = not tested or not shown.

SMILES	beta cell repl	PG9 Ab binder	Rce1 inh	Yeast superoxide	UCH37 inh	NR1D1 modulator	Rev-erbA confirm	others
CCCCCCn1c(=O)c(C(=O)Nc2cnccn2)c(O)c2ccccc21	-5	-2	i	89	-11	14*	17
COc1ccc(-n2c(=S)[nH]c3ccc(C)cc3c2=O)cc1	.	41*	.	.	.	52*	19*	PG9 binder conf=35*;PGV04 counter=39*
CN1C(=O)NC(=O)/C(=C\c2ccc([N+](=O)[O-])o2)C1=O	-2	.	i	94	17	.	.
O=C1NC(=O)C(Nc2ccccc2)C(=O)N1	.	-2	.	.	64*	0	.	UCH37 confirm=-4
CCCCCC(=NO)c1c[nH]c2ccccc12	.	.	.	.	5	.	.
COc1ccccc1C=NN=C(N)N[N+](=O)[O-]	.	.	.	.	13	.	.
O=C1NC(=O)N(c2ccc3c(c2)OCO3)C(=O)/C1=C\c1ccc(N2CCCCC2)o1	-2	-8	i	102	29*	26*	26*	UCH37 confirm=44
Cc1ccc(Sc2ccc(C=C3C(=O)N(C)C(=O)N(C)C3=O)o2)cc1	-2	0	i	84	3	1	.
O=C1OCCN1N=Cc1ccc([N+](=O)[O-])o1	.	.	.	.	4	.	.
O=C(Cn1cc(C(=O)c2ccccc2F)c2ccccc21)NCc1ccco1	0	17*	i	115	1	1	.	PG9 binder conf=15*;PGV04 counter=37*
COc1cc2occc2c2oc(=O)ccc12	-1	-1	i	97	0	-1	.
O=C1NC(=S)SC1=Cc1ccc(N(CCCl)CCCl)cc1	.	-2	.	.	4	24*	20*
COC[C@]12CN(C)C3C4[C@H](OC)C1C3([C@@H](OC)C[C@H]2O)[C@@H]1C[C@@]2(O)[C@H](OC(=O)c3ccccc3)[C@@H]1[C@]4(OC(C)=O)[C@@H](O)[C@@H]2OC	.	.	.	.	0	.	.
CN1C(=O)C(Cc2cccc3ccccc23)C(=O)N(C)C1=O	1	.	i	111	40*	.	.	UCH37 confirm=2
CCOc1ccc(-n2c(O)c(C=Nc3ccc(N4CCOCC4)cc3)c(=O)[nH]c2=O)cc1	-2	-2	i	98	45*	-2	.	UCH37 confirm=12
Cn1cc(Br)c(C(=O)Nc2ccc3c(C(F)(F)F)cc(=O)oc3c2)n1	2	0	i	123	i	15*	3
O=[N+]([O-])c1ccc(N2CCCCC2)c2ncccc12	-1	-2	.	93	4	10	.
CCOc1ccc(N2C(=O)/C(=C\c3cccs3)C(=O)NC2=S)cc1	-6	-2	i	114	4	-8	.
CN1/C(=C\C=C2C(=O)NC(=S)NC2=O)C(C)(C)c2ccccc21	1	-25	i	.	14	25*	53*	RORg DNA counter=>40
Cc1c(C)c2ccc(OCC(=O)N3CCC(C(=O)O)(c4ccccc4)CC3)cc2oc1=O	1	1	.	84	-153	-8	.
CCc1ccccc1N1C(=O)/C(=C/c2ccc(N3CCN(C)CC3)o2)C(=O)NC1=S	-1	-5	i	94	16	0	.
COC(=O)C1=C(c2cccc(C#N)c2)C[C@@H]2CC[C@H]1N2C(=O)NCc1cccc2ccccc12	6	-3	.	109	47*	-4	.	UCH37 confirm=13
CCOc1ccc(N2C(=O)/C(=C/c3ccco3)C(=O)NC2=S)cc1	-3	.	i	101	29*	.	.	UCH37 confirm=99*
O=[N+]([O-])c1ccc(N2CCCCCC2)c2nonc12	-1	-4	i	106	.	56*	49*	RORg DNA counter=4.1*
COC(=O)C1=C(c2cccc(C#N)c2)C[C@@H]2CC[C@H]1N2C(=O)NCc1ccc(F)cc1	10	0	.	103	-1	-2	.
SMILES	beta cell repl	PG9 Ab binder	Rce1 inh	Yeast superoxide	UCH37 inh	NR1D1 modulator	Rev-erbA confirm	others
Cn1ncnc2c(=O)n(C)c(=O)nc1-2	-4	.	i	91	100*	.	.	UCH37 confirm=100*
CCCCCn1c(=O)c(C(=O)Nc2cccc(C)c2)c(O)c2ccccc21	-3	-2	i	105	-17	13	.
CN1C(=O)C(=Cc2ccc(N3CCOCC3)o2)C(=O)N(C)C1=O	-3	-9	i	102	30*	41*	44*	UCH37 confirm=24;RORg DNA counter=>40
CN1C[C@H](C(=O)N[C@]2(C)C[C@@]3(O)C4CCCN4C(=O)[C@H](Cc4ccccc4)N3C2=O)C=C2c3cccc4[nH]cc(c34)C[C@H]21 (stereo not given in full)	.	.	.	.	.	5	.
CN(c1ccc(O)cc1)c1ccc([N+](=O)[O-])c2nonc12	.	-7	.	.	.	25*	30*	RORg DNA counter=>40
CCCCOCCCN1C(C)=CC(=C2C(=O)NC(=S)NC2=O)C=C1C	0	-1	i	102	-52	41*	-2
COC(=O)Cn1cc(C=C2C(=O)N(C)C(=O)N(C)C2=O)c2ccccc21	1	24*	i	86	0	-1	.	PG9 binder conf=39*;PGV04 counter=53*
CN1C(=O)C(=Cc2ccc(N3CCCCCC3)o2)C(=O)N(C)C1=S	-2	-3	.	109	15	39*	60*	RORg DNA counter=>40
O=[N+]([O-])c1ccc(NCc2ccccc2)c2nonc12	-2	-3	i	111	0	38*	52*	RORg DNA counter=4.1*
O=C(O)CCCc1ccc(N(CCCl)CCCl)cc1	-1	-1	i	104	1	0	.
COc1ccc(C(=O)NN=CC23CC[C@@H](O)CC2(O)CC[C@@H]2[C@@H]3CCC3(C)C(C4=CC(=O)OC4)CCC23O)cc1 (stereo not given in full)	.	.	.	.	6	.	.
c1ccc(-c2cc(-c3ccccc3)[n+](-c3ccccc3)c(-c3ccccc3)c2)cc1	-6	0	i	88	4	-4	.
O=C(N=Nc1c(O)[nH]c(=O)[nH]c1=O)C1COc2ccccc2O1 (stereo not given)	-2	-2	i	88	32*	3	.	UCH37 confirm=5
Cn1cc([N+](=O)[O-])c(C(=O)Nc2ccc3c(C(F)(F)F)cc(=O)oc3c2)n1	7	-1	i	105	5	-1	.
ON=C1CCC2CN(C3CCCCC3)CC2C1 (stereo not given)	.	.	.	.	-1	.	.
CC(C)(C)c1ccc(C(=O)OCC(=O)N2CCC(c3ccccc3)=N2)cc1	-6	-2	.	109	2	14*	-1
Nc1ccccc1C(=O)OCC(=O)N1CCc2ccccc21	-3	1	i	.	.	-2	.

Assay outcomes as filed in PubChem BioAssay.
